# M1 PAM: positive allosteric modulators of human M1 muscarinic receptor; P11229; CHO-K1 hM1, Fluo-8 calcium fluorescence, ACh EC20; 0% = ACh EC20, 100% = maximal ACh; activation, % at 3 µM; hit rate 0.088% among 360,000; AID 588819; in the data active = activation above about 19%, passing the limit was not always enough
# Target sequence (P11229 whole entry, looked up): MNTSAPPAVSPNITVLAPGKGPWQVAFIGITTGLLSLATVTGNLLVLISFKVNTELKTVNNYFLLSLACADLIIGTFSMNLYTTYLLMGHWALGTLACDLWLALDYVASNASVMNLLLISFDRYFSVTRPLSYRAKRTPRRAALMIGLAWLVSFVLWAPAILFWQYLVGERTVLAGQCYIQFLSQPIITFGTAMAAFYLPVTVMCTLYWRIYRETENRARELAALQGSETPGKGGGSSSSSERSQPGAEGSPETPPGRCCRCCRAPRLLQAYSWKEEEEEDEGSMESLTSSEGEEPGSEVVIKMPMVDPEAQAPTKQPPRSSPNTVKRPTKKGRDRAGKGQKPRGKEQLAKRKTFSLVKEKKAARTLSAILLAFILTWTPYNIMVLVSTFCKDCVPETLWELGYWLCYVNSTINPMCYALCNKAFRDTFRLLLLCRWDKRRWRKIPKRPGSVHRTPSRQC
# TAAR1 antag: antagonists of human TAAR1. Q96RJ0. CHO RD-HGA16 TAAR1, Fluo-8 calcium fluorescence, antagonist. inhibition, % at 3 µM. hit rate 1.5% among 360,000;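 active = inhibition above a per-plate cutoff, the mean inhibition of test compounds on that plate plus 3 SD, cut at about 49% in these data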;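 also: 0% = DMSO plus EC80 beta-PEA response and 100% = DMSO alone without agonist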
#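 System: CHO RD-HGA16 cells bearing hTAAR1. Reagent: EC80 β-phenethylamine stimulus. Schedule: seeding 17-24 h prior, 75-min 37 °C, 30-min RT dye loading. Signal: Fluo-8 intracellular calcium dye fluorescence, real-time kinetic reads. Read-out: % inhibition from peak post-agonist over basal fluorescence ratio. Benchmarks: vehicle wells and EC80 agonist wells. Replicates: n of 1.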
# M1 antag: blocks human M1 muscarinic receptor; P11229; CHO-K1 hM1, Fluo-8 calcium fluorescence, ACh EC80 antagonist; inhibition, % at 3 µM; hit rate 1.3% among 360,000; AID 588852;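 active = percent inhibition above its own plate's cutoff, namely the mean of that plate's compound wells plus 3 SD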;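 also: peak over basal fluorescence ratio during 140 s after agonist addition; 0% = ACh EC80 plus DMSO and 100% = DMSO alone without agonist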
# M1 ag: human M1 muscarinic receptor agonism. P11229. CHO-K1 hM1, Fluo-8 calcium fluorescence, agonist mode; 0% DMSO, 100% acetylcholine EC100. activation, % at 3 µM. hit rate 0.33% among 360,000. AID 588814;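 active = activation above the run's mean compound activation plus 3 SD, cut at about 16% in these data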;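 also: peak over basal fluorescence ratio within a 140 s kinetic read after compound addition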
# TAAR1 ag: agonists of human TAAR1; hit rate 0.99% among 360,000; CHO RD-HGA16 TAAR1, Fluo-8 calcium fluorescence; vehicle wells 0%, saturating PEA agonist 100%; Q96RJ0; AID 624467; activation, % at 3 µM;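 active = activation above the mean activation of all test compounds in the run plus 3 SD, cut at about 38% in these data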
#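 Assay system – CHO-derived RD-HGA16 cells with stable Gα16 and human TAAR1 · Compound dosing – one-point dosing at 3 µM (nominal) · Incubation – 17-24 h seeding, 75 min 37 °C dye, 30 min RT · Measured by – kinetic Fluo-8 calcium fluorescence · Control set – DMSO vehicle as 0%, PEA at EC100 as 100% · Repeats – single well for each compound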
# TAAR1 ag confirm: confirmation of human TAAR1 agonists; hit rate 82% among 2,400; activation, % at 3 µM; AID 651783; shares compounds with TAAR1 ag; CHO RD-HGA16 TAAR1, Fluo-8 calcium fluorescence; scaled: DMSO 0%, maximal phenethylamine 100%;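 active = activation above a cutoff set at the run's mean compound activation plus 3 SD, cut at about 39% in these data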
# Ga16 nonsel ag: nonselective agonism, TAAR1 counter-screen; shares compounds with TAAR1 ag; activation, % at 3 µM; hit rate 50% among 2,400; CHO-Ga16 parental, Fluo-8 calcium fluorescence; normalized to maximal ATP response, DMSO zero;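 active = activation above the run cutoff, the mean activation over all tested wells plus 3 SD, cut at about 12% in these data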;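 also: 0% = DMSO wells and 100% = maximal ATP response on the peak over basal ratio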
# TAAR1 desensitize: TAAR1 response desensitization, agonist counter-screen; CHO RD-HGA16 hTAAR1, Fluo-8 calcium, beta-PEA response inhibition; inhibition, % at 3 µM; shares compounds with TAAR1 ag; hit rate 46% among 2,400;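 active = inhibition above the run cutoff, the mean inhibition of all test compounds plus 3 SD, cut at about 49% in these data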;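 also: beta-PEA stimulus applied at its EC80; loss of beta-PEA calcium signal after compound pretreatment read as receptor desensitization; 0% = DMSO with beta-PEA at EC80 and 100% = DMSO alone without agonist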
# Ga16 nonsel ant: nonselective Ga16 antagonist in TAAR1 agonist counter-screen. shares compounds with TAAR1 ag. CHO-Ga16 ATP-induced calcium, Fluo-8 fluorescence. inhibition, % at 3 µM. hit rate 39% among 2,400. AID 651952;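 active = inhibition above the plate's mean compound inhibition plus 3 SD, computed per plate, cut at about 22% in these data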;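 also: 0% = EC80 ATP with DMSO and 100% = DMSO wells without ATP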
# * marks the source's active call; other numbers are inactive results; / = no result given; ! = a repeat was not active. Hits are enriched below; roughly 3.4% of the tested compounds scored in any of these assays.
SMILES,M1 PAM,TAAR1 antag,M1 antag,M1 ag,TAAR1 ag,TAAR1 ag confirm,Ga16 nonsel ag,TAAR1 desensitize,Ga16 nonsel ant
CC(=O)NCCNc1nc(NCc2ccccc2)nc2ccsc12,-27.4,92.2*,7.9,31.8*,90.6*,108.6*,23.4*,101.5*,53.0*
COc1cc(NC(=S)N2CCc3ccccc3C2)cc(OC)c1,2.6,7.0,-1.0,-6.2,49.4*,61.9*,0.6,21.7,8.8
COc1ccccc1N1CCN(Cc2cn[nH]c2-c2ccc(F)cc2)CC1,15.7,-0.5,-19.3,44.5*,121.5*,122.8*,80.0*,48.0,5.7
c1ccc2c3c([nH]c2c1)CCNC3,-8.4,81.5*,-3.8,26.8*,82.5*,103.1*,-0.1,92.8*,2.5
Cc1ccc(S(=O)(=O)NC2=NCN(CCc3ccccc3)CN2)cc1,4.3,2.8,2.2,-3.8,64.2*,43.3*,0.3,1.5,8.0
Cc1cccc(/C=N\Nc2cn[nH]c(=O)c2Cl)c1,9.4,69.9*,-11.1,-8.1,53.2*,87.9*,-1.7,71.6*,0.3
CC(C)C1CC(N(C)C)=CC(=S)N1 (stereo unspecified),/,-7.5,/,/,0.8,/,/,/,/
COc1ccc(CN2CCNC(=O)C2CC(=O)NC2Cc3ccccc3C2)c(OC)c1 (stereo unspecified),13.6,-26.1,-9.7,-9.6,46.1*,54.1*,6.8,-4.8,1.3
COc1cccc(-c2cccc(-c3nc(C(=O)NCc4ccc(Oc5ccccc5)cc4)cc4c3[C@H](CCO)N(S(=O)C(C)(C)C)C4)c2)c1 (stereo partly specified),14.3,/,-17.6,5.7,/,/,/,/,/
Cn1ncc(C#N)c1/N=C/N1CCCCCC1,-0.1,-4.7,7.1,-5.5,7.7,/,/,/,/
CCOC(=O)C1CCCN(C(=S)Nc2ccc(C)cc2C)C1 (stereo unspecified),-28.0,60.3*,83.1*,84.9*,69.0*,34.0,-0.6,31.2,8.8
COC(=O)C1=C(C)N(C)C(=NCc2ccc(C(F)(F)F)cc2)NC1c1ccc(F)cc1 (stereo unspecified),/,20.4,/,/,19.6,/,/,/,/
C=C(C)C1CC=C(CN2CCN(Cc3ccccc3)CC2)CC1 (stereo unspecified),-24.3,-14.8,17.5,-8.8,11.4,/,/,/,/
Brc1ccc(-c2cnc3n2CCCC3)cc1,-17.8,-9.5,8.6,-5.3,3.2,/,/,/,/
COC(=O)c1cccc(NC(=O)c2ccc3c(c2)C(=O)N(Cc2cccnc2)C3=O)c1,-3.6,36.2,7.9,-0.9,4.9,/,/,/,/
Cc1[nH]nc2c1C(c1ccc(F)cc1)N(c1ccccc1)C2=O (stereo unspecified),/,-16.9,/,/,0.8,/,/,/,/
COc1ccc2cc(CN(CCc3ccccc3)Cc3nnnn3Cc3ccco3)c(=O)[nH]c2c1,8.2,49.2*,-13.8,-2.3,79.9*,45.9*,8.1,48.7*,26.6*
CCOC(=O)C(NCCc1ccc(F)cc1)(NC(=O)CC)C(F)(F)F (stereo unspecified),1.0,17.7,-1.5,-6.9,51.2*,64.0*,5.7,9.7,-3.0
O=[N+]([O-])c1cc(/C=N\Nc2nc(-c3ccccc3)cs2)ccc1O,-6.7,35.7,8.4,0.3,69.4*,44.3*,53.3*,37.3,28.9*
CC(=NCCc1ccccc1)C1=C(O)COC1=O,5.0,30.8,-19.4,-3.3,82.8*,77.8*,2.5,46.3,9.6
CC(C)CN1C(=O)CN(S(C)(=O)=O)CC1(C)C(=O)Nc1ccc2c(c1)OCCO2 (stereo unspecified),/,-6.0,/,/,3.8,/,/,/,/
CN(C)c1ccc(S(=O)(=O)NCC(=O)NCc2ccccc2)cc1[N+](=O)[O-],8.9,47.5,-3.0,-7.3,78.9*,11.9,3.5,-0.4,-5.9
O=C(NC[C@@H]1CCCO1)c1cccc2c1C(=O)c1ccc(N3CCOCC3)cc1S2(=O)=O,-13.2,44.1,23.6,-4.3,16.8,/,/,/,/
Cc1cc(C)nc(/N=C(\N)Nc2ccc(F)c([N+](=O)[O-])c2)n1,-5.7,70.6*,-4.5,-1.4,68.3*,62.6*,38.0*,70.0*,39.0*
COc1ccc(CC2(CO)CCN(Cc3cnn(-c4ccccc4)c3)CC2)cc1,4.3,10.4,-3.0,-13.3,7.4,/,/,/,/
SMILES,M1 PAM,TAAR1 antag,M1 antag,M1 ag,TAAR1 ag,TAAR1 ag confirm,Ga16 nonsel ag,TAAR1 desensitize,Ga16 nonsel ant
COc1ccc(S(=O)(=O)NNC(=S)NCCc2ccccc2)c(OC)c1,12.3,-30.1,-11.0,-2.6,49.4*,16.8,0.8,3.2,6.2
Cc1csc(-c2nc3ccccc3n2C(C(=O)NC(C)(C)C)c2cc3ccccc3o2)c1 (stereo unspecified),/,-23.0,/,/,0.4,/,/,/,/
O=C(COc1cccc2cccnc12)N1CCc2ccccc2C1,5.2,5.3,-6.0,-3.1,52.2*,20.7,3.2,10.6,16.2
COCc1[nH]nc2c1C(c1ccc(F)cc1)N(c1ccc(OC)cc1)C2=O (stereo unspecified),/,-26.8,/,/,2.3,/,/,/,/
COc1ccc(OC)c(-c2cc(C(=O)N/N=C/c3ccc(F)cc3)c3ccccc3n2)c1,3.9,-18.3,2.6,0.1,2.4,/,/,/,/
C[C@@H]1CN([C@@H](C)CO)C(=O)CCCn2cc(nn2)CO[C@H]1CN(C)C(=O)Nc1ccc(C(C)(C)C)cc1,/,-0.6,/,/,2.9,/,/,/,/
CCOc1ccc(N/C(N)=N/c2nc(C)cc(C)n2)cc1,-19.3,97.1*,15.9,6.2,70.2*,50.8*,38.7*,93.1*,80.7*
Oc1ccc(C2CNCCc3c2cc(O)c(O)c3Cl)cc1 (stereo unspecified),8.5,13.1,-40.2,-4.1,61.8*!,81.1*,0.0,75.7*,10.2
Cc1cc(N2CCN(C(=O)OC(C)(C)C)C[C@H]2C)ccc1N1CCN(Cc2ccccc2)[C@@H](C)C1,/,-21.1,/,/,1.6,/,/,/,/
C#CCN(Cc1ccco1)C(=O)c1nnc2c3ccccc3n(S(=O)(=O)c3ccccc3)c2n1,/,-14.2,/,/,-0.3,/,/,/,/
CCOC(=O)C(CNc1ccc(O)cc1)NC(=O)c1ccccc1 (stereo unspecified),/,15.7,/,/,1.2,/,/,/,/
